Broadly, the EC50 is the concentration needed to bring the measured effect to its halfway point. Read a low EC50 as greater potency. As a reminder, the IC50 is the midpoint of a concentration-inhibition curve. Read a low IC50 as inhibition by little substance. A word on the inhibition: it is the percentage by which the read-out fell short of the control.

Assay [1] is filed under the species Rattus norvegicus. Description: Inhibitory activity against whole cell Ras prenylation. Type of assay: functional. A digest of the protocol: (§1)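 Compounds were generally tested once, with some tested at n = 2, 4 or 8. Enzyme values are IC50 and cellular values are EC50 (nM). Stated assay reliability is ±50% for the in vitro assay and ±50–100% for the cellular assay. A 3-fold difference is treated as significant.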

For assay [2], the target named is Protein farnesyltransferase (Rattus norvegicus, UniProt Q02293+Q04631). Description: In vitro inhibitory activity against Farnesyltransferase (FTase). Type of assay: protein-complex assay. An outline of the steps:
as §1

Assay [3] is filed under the species Rattus norvegicus. Nature of the assay: Inhibitory activity against whole cell Ras prenylation at a concentration of 300 nM. Type of assay: functional.
The species entered for assay [4] is Rattus norvegicus. Nature of the assay: Inhibitory activity against whole cell Ras prenylation at a concentration of 1000 nM. Type of assay: functional.
Assay [5] is filed under the species Rattus norvegicus. Description: Inhibitory activity against whole cell Ras prenylation at a concentration of 50 nM. The format is functional.

For the compound `CSCC[C@H](NC(=O)c1ccc(CN[C@H](CSc2ccccc2)CC2CCCCC2)cc1-c1ccccc1C)C(=O)O`, in the assay filed under Rattus norvegicus [1], the EC50 worked out at 12 nM. The compound further gave an IC50 in assay [2] of 0.2 nM.

Consider `CSCC[C@H](NC(=O)c1ccc(CN[C@@H](CO)C2CCCCC2)cc1-c1ccccc1C)C(=O)O`, for which, in assay [2], half-maximal inhibition (IC50) required 10 nM.

In turn, `CSCC[C@H](NC(=O)c1ccc(CN[C@H](CSC(C)(C)C)CC2CCCCC2)cc1-c1ccccc1C)C(=O)O` came in with an EC50 in the assay listed under Rattus norvegicus [1] of 2.8 nM. In assay [2], this compound came in with an IC50 of 0.6 nM.

In the case of `CCSC[C@H](CC1CCCCC1)NCc1ccc(C(=O)N[C@@H](CCS(C)(=O)=O)C(=O)O)c(-c2ccccc2C)c1`, the inhibition at 0.3 µM in the assay filed under Rattus norvegicus [3] turned out to be 34%. In assay [2], this compound came in with a 50% inhibitory concentration (IC50) of 1 nM.

Turning to `CSCC[C@H](NC(=O)c1ccc(CN[C@H](CSC2CCCCC2)CC2CCCCC2)cc1-c1ccccc1C)C(=O)O`, the inhibition at 1 µM in the assay listed under Rattus norvegicus [4] is 80%. The midpoint of inhibition in assay [2], the IC50, lay at 0.41 nM.

As to `CSCC[C@H](NC(=O)c1ccc(CN[C@H](CO)CC2CCCCC2)cc1-c1ccccc1)C(=O)O`, in assay [2], the midpoint of inhibition, the IC50, lay at 8 nM.

On to `CCS(=O)(=O)C[C@H](CC1CCCCC1)NCc1ccc(C(=O)N[C@@H](CCS(C)(=O)=O)C(=O)O)c(-c2ccccc2C)c1`, for which the inhibition at 1 µM in the assay filed under Rattus norvegicus [4] is 63%. The concentration for half-maximal inhibition (IC50) in assay [2] was determined as 1.2 nM.

Turning to `CSCC[C@H](NC(=O)c1ccc(CN[C@@H](CO)CC2CCCCC2)cc1-c1ccccc1C)C(=O)O`, the IC50 in assay [2] is 12 nM. This lies in the double-digit nanomolar range.

For `CSCC[C@H](NC(=O)c1ccc(CNCCC2CCCCC2)cc1-c1ccccc1C)C(=O)O`, the EC50 in the assay listed under Rattus norvegicus [1] turned out to be 200 nM. In assay [2], this compound displayed an IC50 of 0.17 nM.

In turn, `CC[C@H](CC1CCCCC1)NCc1ccc(C(=O)N[C@@H](CCSC)C(=O)O)c(-c2ccccc2C)c1` registered an EC50 in the assay listed under Rattus norvegicus [1] above 1000 nM. The compound further yielded an IC50 in assay [2] of 0.7 nM.

With `CSCC[C@H](NC(=O)c1ccc(CN(CCC2CCCCC2)C(=O)c2ccccc2)cc1-c1ccccc1C)C(=O)O`, in the assay listed under Rattus norvegicus [1], the EC50 was above 1000 nM. Besides, the IC50 in assay [2] was determined as 1.1 nM.

`CSCC[C@H](NC(=O)c1ccc(CN(CCC2CCCCC2)C(C)=O)cc1-c1ccccc1C)C(=O)O` displayed an EC50 in the assay filed under Rattus norvegicus [1] above 1000 nM. The IC50 in assay [2] was 2.9 nM.

Regarding `CCCC[C@H](CC1CCCCC1)NCc1ccc(C(=O)N[C@@H](CCSC)C(=O)O)c(-c2ccccc2C)c1`, the midpoint of the response in the assay listed under Rattus norvegicus [1], the EC50, lay at 4.3 nM. Also, the 50% inhibitory concentration (IC50) in assay [2] stood at 0.46 nM.

For the compound `CSCC[C@H](NC(=O)c1ccc(CN(CCC2CCCCC2)Cc2ccccc2)cc1-c1ccccc1C)C(=O)O`, the 50% effective concentration (EC50) in the assay listed under Rattus norvegicus [1] was above 1000 nM. This compound had an IC50 in assay [2] of 3.5 nM.

Take `CSCC[C@H](NC(=O)c1ccc(CN[C@H](/C=C/CC(C)C)CC2CCCCC2)cc1-c1ccccc1C)C(=O)O`: the IC50 in assay [2] was found to be 0.22 nM.

With `CSCC[C@H](NC(=O)c1ccc(CN[C@H](CSc2ccccc2C)CC2CCCCC2)cc1-c1ccccc1C)C(=O)O`, in the assay filed under Rattus norvegicus [4], the inhibition at 1 µM stood at 77%. This compound came in with a half-maximal inhibitory concentration (IC50) in assay [2] of 0.42 nM.

As for `CSCC[C@H](NC(=O)c1ccc(CN[C@H](CO)Cc2ccccc2)cc1-c1ccccc1C)C(=O)O`, the IC50 in assay [2] worked out at 4.6 nM.

With `CCSC[C@H](CC1CCCCC1)NCc1ccc(C(=O)N[C@@H](CCSC)C(=O)O)c(-c2ccccc2C)c1`, in the assay filed under Rattus norvegicus [1], a half-maximal effect (EC50) was put at 4.4 nM. Also, it took 0.2 nM to reach half-maximal inhibition in assay [2] (IC50).

`CSCC[C@H](NC(=O)c1ccc(CN[C@H](CO)CC2CCCCC2)cc1-c1ccccc1C)C(=O)O` registered a half-maximal effective concentration (EC50) in the assay listed under Rattus norvegicus [1] of 190 nM. In addition, 0.16 nM corresponded to half-maximal inhibition in assay [2] (IC50).

On to `CCS(=O)(=O)C[C@H](CC1CCCCC1)NCc1ccc(C(=O)N[C@@H](CCSC)C(=O)O)c(-c2ccccc2C)c1`, for which testing at 0.05 µM in the assay listed under Rattus norvegicus [5] gave an inhibition of 59%. In addition, the half-maximal inhibitory concentration (IC50) in assay [2] turned out to be 0.14 nM.

`CSCC[C@H](NC(=O)c1ccc(CN(C)CCC2CCCCC2)cc1-c1ccccc1C)C(=O)O` had an EC50 in the assay filed under Rattus norvegicus [1] of 12 nM. The IC50 in assay [2] was found to be 0.87 nM.

`CSCC[C@H](NC(=O)c1ccc(CNC(CC2CCCCC2)CC2CCCCC2)cc1-c1ccccc1C)C(=O)O` had an inhibition at 1 µM in the assay listed under Rattus norvegicus [4] of 75%. The same compound registered an IC50 in assay [2] of 0.25 nM.

The compound `CSCC[C@H](NC(=O)c1ccc(CN(CCC2CCCCC2)C(=O)OC(C)(C)C)cc1-c1ccccc1C)C(=O)O` returned an EC50 in the assay listed under Rattus norvegicus [1] of 160 nM. Moreover, the IC50 in assay [2] amounted to 0.17 nM.

As for `CSCC[C@H](NC(=O)c1ccc(CN[C@H](CCCC(C)C)CC2CCCCC2)cc1-c1ccccc1C)C(=O)O`, the EC50 in the assay filed under Rattus norvegicus [1] was determined as 52 nM. For the same compound, the midpoint of inhibition in assay [2], the IC50, lay at 0.28 nM.

The compound `COC[C@H](CC1CCCCC1)NCc1ccc(C(=O)N[C@@H](CCSC)C(=O)O)c(-c2ccccc2C)c1` returned an inhibition at 0.3 µM in the assay filed under Rattus norvegicus [3] of 47%. The compound further had an IC50 in assay [2] of 0.66 nM.

In turn, `CSCC[C@H](NC(=O)c1ccc(CN[C@H](C)CC2CCCCC2)cc1-c1ccccc1C)C(=O)O` displayed a concentration for a half-maximal effect (EC50) in the assay filed under Rattus norvegicus [1] above 1000 nM. In addition, the half-inhibitory concentration (IC50) in assay [2] was found to be 0.7 nM.

Compound `CSCC[C@H](NC(=O)c1ccc(CN[C@H](CO)C2CCCCC2)cc1-c1ccccc1C)C(=O)O` gave an IC50 in assay [2] of 4 nM.

These data come from ChEMBL document CHEMBL1132482, “Discovery of a series of cyclohexylethylamine-containing protein farnesyltransferase inhibitors exhibiting potent cellular activity” (J Med Chem, 1999).
